From ChEMBL document CHEMBL1136991, “Novel potent BRAF inhibitors: toward 1 nM compounds through optimization of the central phenyl ring” (J Med Chem, 2009)

Key:
[1] = target: Ribosomal protein S6 kinase alpha-5 (Homo sapiens) (UniProt O75582); experiment: Inhibition of MSK1 at 1 uM relative to control
[2] = target: Aurora kinase B (Homo sapiens) (UniProt Q96GD4); experiment: Inhibition of Aurora B at 1 uM relative to control
[3] = target: T1, Mitogen-activated protein kinase 15 (Homo sapiens) (UniProt Q8TD08); experiment: Inhibition of ERK8 at 1 uM relative to control
T1 sequence (whole entry): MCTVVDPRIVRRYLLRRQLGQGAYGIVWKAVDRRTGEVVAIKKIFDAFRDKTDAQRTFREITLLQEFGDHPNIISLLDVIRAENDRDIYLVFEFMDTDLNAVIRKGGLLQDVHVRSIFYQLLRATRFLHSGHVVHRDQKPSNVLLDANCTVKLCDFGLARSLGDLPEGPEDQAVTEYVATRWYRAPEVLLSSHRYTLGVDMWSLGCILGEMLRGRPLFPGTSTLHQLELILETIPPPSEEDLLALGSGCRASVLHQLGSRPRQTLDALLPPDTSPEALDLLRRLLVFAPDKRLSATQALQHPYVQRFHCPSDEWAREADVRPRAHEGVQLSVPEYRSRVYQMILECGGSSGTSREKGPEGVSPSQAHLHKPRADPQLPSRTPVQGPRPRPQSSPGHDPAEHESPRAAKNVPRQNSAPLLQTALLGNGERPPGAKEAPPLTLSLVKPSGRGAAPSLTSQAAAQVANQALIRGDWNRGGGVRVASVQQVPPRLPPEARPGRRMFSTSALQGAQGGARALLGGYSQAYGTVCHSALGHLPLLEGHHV

[4] = target: Calcium/calmodulin-dependent protein kinase type 1 (Homo sapiens) (UniProt Q14012); experiment: Inhibition of CAMK1 at 1 uM relative to control
[5] = target: Serine/threonine-protein kinase pim-3 (Homo sapiens) (UniProt Q86V86); experiment: Inhibition of PIM3 at 1 uM relative to control
[6] = target: Ribosomal protein S6 kinase alpha-3 (Homo sapiens) (UniProt P51812); experiment: Inhibition of RSK2 at 1 uM relative to control
[7] = target: T2, Serine/threonine-protein kinase D1 (Homo sapiens) (UniProt Q15139); experiment: Inhibition of PKD1 at 1 uM relative to control
T2 sequence (whole entry): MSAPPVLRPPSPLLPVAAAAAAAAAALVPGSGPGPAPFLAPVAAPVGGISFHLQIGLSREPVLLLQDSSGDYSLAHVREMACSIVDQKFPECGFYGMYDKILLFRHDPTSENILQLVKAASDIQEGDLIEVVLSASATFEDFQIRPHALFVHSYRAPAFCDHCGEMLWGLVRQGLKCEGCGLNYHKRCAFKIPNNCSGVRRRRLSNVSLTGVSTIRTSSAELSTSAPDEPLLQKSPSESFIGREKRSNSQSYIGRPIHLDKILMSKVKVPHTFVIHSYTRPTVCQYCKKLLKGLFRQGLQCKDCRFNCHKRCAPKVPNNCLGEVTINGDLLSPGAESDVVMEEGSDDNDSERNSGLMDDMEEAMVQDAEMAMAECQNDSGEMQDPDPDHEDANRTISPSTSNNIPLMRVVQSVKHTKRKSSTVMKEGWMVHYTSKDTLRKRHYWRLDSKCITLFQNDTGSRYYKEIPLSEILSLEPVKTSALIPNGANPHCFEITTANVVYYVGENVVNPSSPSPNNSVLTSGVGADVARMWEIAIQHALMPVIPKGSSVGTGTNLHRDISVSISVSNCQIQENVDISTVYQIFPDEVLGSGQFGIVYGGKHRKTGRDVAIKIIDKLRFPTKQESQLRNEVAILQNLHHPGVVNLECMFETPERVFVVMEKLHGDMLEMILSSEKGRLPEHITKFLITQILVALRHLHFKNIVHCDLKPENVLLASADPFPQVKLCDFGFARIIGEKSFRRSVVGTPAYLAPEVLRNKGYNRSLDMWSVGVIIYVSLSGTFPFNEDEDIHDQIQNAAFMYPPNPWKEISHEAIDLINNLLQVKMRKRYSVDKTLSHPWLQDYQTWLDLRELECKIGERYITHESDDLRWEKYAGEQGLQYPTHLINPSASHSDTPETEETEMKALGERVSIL

[8] = Inhibition of CK1 at 1 uM relative to control
[9] = target: Serine/threonine-protein kinase B-raf (Homo sapiens, UniProt P15056, V600E); experiment: Inhibition of BRAF V600E mutant
Summary of the method: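 Purified, isolated V600E BRAF enzyme assayed in vitro; potency reported as IC50.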

[10] = target: RAC-alpha serine/threonine-protein kinase (Homo sapiens) (UniProt P31749); experiment: Inhibition of PKBalpha at 1 uM relative to control
[11] = target: Serine/threonine-protein kinase Nek7 (Homo sapiens) (UniProt Q8TDX7); experiment: Inhibition of NEK7 at 1 uM relative to control
[12] = target: Serine/threonine-protein kinase PAK 6 (Homo sapiens) (UniProt Q9NQU5); experiment: Inhibition of PAK6 at 1 uM relative to control
[13] = target: T3, Aurora kinase C (Homo sapiens) (UniProt Q9UQB9); experiment: Inhibition of Aurora C at 1 uM relative to control
T3 sequence (whole entry): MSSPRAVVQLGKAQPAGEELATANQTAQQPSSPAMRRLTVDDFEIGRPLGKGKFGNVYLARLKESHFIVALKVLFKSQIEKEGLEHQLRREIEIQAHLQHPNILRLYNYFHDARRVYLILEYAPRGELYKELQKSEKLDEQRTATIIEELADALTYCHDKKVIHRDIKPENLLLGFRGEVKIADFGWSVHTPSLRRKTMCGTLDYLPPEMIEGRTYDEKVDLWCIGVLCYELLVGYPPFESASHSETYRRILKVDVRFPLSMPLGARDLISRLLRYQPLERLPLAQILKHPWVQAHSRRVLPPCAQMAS

[14] = target: Protein kinase C alpha type (Homo sapiens) (UniProt P17252); experiment: Inhibition of PKCalpha at 1 uM relative to control

Sequence of Serine/threonine-protein kinase B-raf (P15056 2-766 V600E limits assumed): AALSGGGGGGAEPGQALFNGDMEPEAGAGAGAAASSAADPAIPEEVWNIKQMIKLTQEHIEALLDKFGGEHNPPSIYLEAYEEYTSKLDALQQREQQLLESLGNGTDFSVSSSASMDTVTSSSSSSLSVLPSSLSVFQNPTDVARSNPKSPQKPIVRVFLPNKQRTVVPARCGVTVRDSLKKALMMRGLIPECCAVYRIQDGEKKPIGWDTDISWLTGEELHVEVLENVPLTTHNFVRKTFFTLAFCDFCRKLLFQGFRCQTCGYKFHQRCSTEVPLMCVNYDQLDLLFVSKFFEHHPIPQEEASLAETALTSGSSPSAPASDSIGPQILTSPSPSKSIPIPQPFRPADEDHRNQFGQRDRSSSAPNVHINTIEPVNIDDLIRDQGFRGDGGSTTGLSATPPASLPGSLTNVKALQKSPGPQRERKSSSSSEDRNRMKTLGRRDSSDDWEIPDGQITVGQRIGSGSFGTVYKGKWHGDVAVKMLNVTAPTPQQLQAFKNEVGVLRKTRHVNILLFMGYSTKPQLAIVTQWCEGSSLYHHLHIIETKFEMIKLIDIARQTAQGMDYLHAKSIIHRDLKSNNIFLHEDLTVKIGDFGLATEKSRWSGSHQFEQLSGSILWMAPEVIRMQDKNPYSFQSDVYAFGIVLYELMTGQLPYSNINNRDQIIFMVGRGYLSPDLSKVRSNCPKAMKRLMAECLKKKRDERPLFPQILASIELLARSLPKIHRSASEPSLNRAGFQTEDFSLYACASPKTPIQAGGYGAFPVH
Sequence of Calcium/calmodulin-dependent protein kinase type 1 (Homo sapiens) (Q14012 whole entry, looked up): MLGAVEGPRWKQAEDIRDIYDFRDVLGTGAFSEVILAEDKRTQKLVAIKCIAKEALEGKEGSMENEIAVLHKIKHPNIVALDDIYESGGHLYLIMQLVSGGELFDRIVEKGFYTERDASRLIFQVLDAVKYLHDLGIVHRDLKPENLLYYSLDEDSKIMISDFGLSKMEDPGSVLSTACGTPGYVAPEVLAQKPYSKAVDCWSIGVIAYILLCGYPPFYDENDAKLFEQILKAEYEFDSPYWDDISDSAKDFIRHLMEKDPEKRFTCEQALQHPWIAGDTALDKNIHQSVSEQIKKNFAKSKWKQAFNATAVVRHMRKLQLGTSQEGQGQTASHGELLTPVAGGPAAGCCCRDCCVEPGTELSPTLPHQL
Sequence of Ribosomal protein S6 kinase alpha-3 (Homo sapiens) (P51812 whole entry): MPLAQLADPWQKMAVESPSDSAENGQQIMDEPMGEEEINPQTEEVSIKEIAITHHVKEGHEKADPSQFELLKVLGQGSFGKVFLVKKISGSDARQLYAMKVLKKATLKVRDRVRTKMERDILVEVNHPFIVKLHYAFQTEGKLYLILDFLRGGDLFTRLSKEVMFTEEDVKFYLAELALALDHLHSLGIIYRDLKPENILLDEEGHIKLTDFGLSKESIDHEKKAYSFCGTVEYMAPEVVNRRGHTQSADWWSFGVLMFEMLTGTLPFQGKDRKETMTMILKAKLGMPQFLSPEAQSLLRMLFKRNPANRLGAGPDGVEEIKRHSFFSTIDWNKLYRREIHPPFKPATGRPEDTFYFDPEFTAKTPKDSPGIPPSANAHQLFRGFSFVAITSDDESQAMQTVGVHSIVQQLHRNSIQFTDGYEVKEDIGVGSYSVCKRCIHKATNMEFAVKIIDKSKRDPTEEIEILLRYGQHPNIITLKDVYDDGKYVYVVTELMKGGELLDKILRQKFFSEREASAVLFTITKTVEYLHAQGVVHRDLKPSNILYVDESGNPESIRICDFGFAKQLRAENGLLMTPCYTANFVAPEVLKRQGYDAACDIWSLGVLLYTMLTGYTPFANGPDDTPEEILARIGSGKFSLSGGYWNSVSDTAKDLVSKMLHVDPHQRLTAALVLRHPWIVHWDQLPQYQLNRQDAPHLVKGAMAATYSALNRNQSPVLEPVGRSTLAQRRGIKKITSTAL
Sequence of Serine/threonine-protein kinase Nek7 (Homo sapiens) (Q8TDX7 whole entry, looked up): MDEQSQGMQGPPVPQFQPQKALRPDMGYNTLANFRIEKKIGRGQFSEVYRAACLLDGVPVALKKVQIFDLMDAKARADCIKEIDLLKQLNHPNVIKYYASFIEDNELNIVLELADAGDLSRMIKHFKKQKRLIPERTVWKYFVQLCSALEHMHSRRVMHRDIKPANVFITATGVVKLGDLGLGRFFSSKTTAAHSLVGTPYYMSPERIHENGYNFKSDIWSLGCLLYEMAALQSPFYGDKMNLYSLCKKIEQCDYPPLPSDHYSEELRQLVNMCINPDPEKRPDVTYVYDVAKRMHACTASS
Sequence of RAC-alpha serine/threonine-protein kinase (Homo sapiens) (P31749 whole entry): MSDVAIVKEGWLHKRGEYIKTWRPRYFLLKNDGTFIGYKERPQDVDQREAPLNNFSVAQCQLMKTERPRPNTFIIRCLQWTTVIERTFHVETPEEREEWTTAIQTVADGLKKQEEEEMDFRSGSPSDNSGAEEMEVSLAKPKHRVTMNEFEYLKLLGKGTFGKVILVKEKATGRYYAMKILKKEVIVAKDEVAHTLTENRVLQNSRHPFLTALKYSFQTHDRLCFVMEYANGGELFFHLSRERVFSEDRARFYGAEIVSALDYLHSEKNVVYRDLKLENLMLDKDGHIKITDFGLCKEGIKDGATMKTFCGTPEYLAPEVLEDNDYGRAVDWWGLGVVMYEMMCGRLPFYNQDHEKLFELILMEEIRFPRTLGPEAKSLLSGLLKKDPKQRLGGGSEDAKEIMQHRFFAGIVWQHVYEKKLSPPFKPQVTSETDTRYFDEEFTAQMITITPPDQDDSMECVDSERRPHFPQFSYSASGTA
Sequence of Serine/threonine-protein kinase PAK 6 (Homo sapiens) (Q9NQU5 whole entry, looked up): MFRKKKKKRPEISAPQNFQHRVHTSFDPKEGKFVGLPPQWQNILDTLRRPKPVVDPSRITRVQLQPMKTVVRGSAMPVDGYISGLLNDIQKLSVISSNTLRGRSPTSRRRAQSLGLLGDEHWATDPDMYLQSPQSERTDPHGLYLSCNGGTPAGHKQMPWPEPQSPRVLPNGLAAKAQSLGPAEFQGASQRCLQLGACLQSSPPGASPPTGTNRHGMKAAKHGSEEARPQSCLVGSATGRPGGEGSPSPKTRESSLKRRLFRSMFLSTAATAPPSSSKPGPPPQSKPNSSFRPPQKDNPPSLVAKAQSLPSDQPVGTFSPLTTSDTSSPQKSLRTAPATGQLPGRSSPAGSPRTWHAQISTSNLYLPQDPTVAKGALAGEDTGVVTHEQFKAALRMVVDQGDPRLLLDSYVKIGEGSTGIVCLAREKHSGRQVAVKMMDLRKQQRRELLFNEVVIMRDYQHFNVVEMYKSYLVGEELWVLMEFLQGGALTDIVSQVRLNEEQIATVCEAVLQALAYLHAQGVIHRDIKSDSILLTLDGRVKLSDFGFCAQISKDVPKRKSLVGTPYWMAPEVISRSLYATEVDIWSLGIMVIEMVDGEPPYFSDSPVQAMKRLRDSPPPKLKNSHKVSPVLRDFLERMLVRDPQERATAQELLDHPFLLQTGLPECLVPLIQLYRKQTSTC
Sequence of Aurora kinase B (Homo sapiens) (Q96GD4 whole entry): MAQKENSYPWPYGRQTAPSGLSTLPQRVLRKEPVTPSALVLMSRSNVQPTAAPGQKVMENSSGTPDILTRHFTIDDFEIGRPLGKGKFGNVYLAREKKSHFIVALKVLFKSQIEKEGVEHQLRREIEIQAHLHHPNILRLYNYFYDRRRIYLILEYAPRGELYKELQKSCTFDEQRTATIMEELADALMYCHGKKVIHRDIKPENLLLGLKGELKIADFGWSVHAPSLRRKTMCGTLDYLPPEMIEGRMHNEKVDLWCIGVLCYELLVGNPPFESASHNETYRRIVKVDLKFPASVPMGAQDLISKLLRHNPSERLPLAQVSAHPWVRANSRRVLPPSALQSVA

Compound	residual activity [1] [%]	residual activity [2] [%]	residual activity [3] [%]	residual activity [4] [%]	residual activity [5] [%]	residual activity [6] [%]	residual activity [7] [%]	residual activity [8] [%]	IC50 [9] [nM]	residual activity [10] [%]	residual activity [11] [%]	residual activity [12] [%]	residual activity [13] [%]	residual activity [14] [%]
O=C(Nc1cc(C(F)(F)F)ccc1F)Nc1ccc(Oc2ccnc3[nH]c(=O)[nH]c23)c2ccccc12	75	< 25	100	< 25	100	100	75	100	37	100	100	100	< 25	75
CC(C)(C)c1cccc(NC(=O)Nc2ccc(Oc3ccnc4[nH]c(=O)[nH]c34)c3ccccc23)c1	75	50	< 25	75	75	75	75	75	79	75	75	75	75	75
CSc1cc(Oc2ccnc3[nH]c(=O)[nH]c23)ccc1NC(=O)Nc1cccc(C(F)(F)F)c1	100	< 25	100	< 25	100	100	75	75	1	100	100	100	50	75
